Screens from PubChem BioAssay.
In the library only some 4.9% were active in any assay of this set; here they are far more common.
STAT1 activator: increases IFN-gamma driven STAT1 reporter signal; NIH 3T3 STAT1-luciferase reporter, luminescence; 100% = IFN-gamma alone, no compound; activation (% of control), % at 5.5 µM; 200,000 tested, 2.6% active;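 active = activation above the screen-wide mean activation plus 3 SD, cut at about 130% in these data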;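 also: raw ratio to IFN-gamma control signal so 100% means no change and 0% no light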
STAT3 inh: inhibitors of IL-6 induced STAT3 signaling. AID 862. 190,000 tested, 0.89% active. U3A cells, IL-6 STAT3-luciferase reporter, luminescence; host cell line lacks STAT1. inhibition, % at 5.5 µM;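 active = inhibition above the mean inhibition across all screened compounds plus 3 SD, cut at about 44% in these data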;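 also: 0% = DMSO only wells and 100% = 100 µM nifuroxazide control wells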
STAT1 inh: reduces IFN-gamma driven STAT1 reporter signal; NIH 3T3 STAT1-luciferase reporter, luminescence; inhibition, % at 5.5 µM; 200,000 tested, 0.35% active; AID 920;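 active = inhibition above a set limit, the mean inhibition across all tested compounds plus 3 SD, cut at about 34% in these data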;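 also: 0% = IFN-gamma with DMSO and 100% = IFN-gamma with 300 µM nifuroxazide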
STAT3 act: activators of IL-6 induced STAT3 signaling. U3A cells, IL-6 STAT3-luciferase reporter, luminescence; 100% = signal with IL-6 EC80 alone. activation (% of control), % at 5.6 µM. 190,000 tested, 0.91% active;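 active = activation above the screen-wide mean of compound activation plus 3 SD, cut at about 130% in these data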;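 also: 0% = background luminescence of wells with medium and substrate only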
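Material: STAT3-luciferase reporter U3A cells; Probe or stimulus: IL-6 (33 ng/mL); Incubation: compound pre-incubation 1 h before IL-6, then 6 h stimulation at 37 °C; Technique: luminescence from STAT3-driven luciferase reporter; Evaluation: % activation versus median of IL-6-stimulated wells; Controls: IL-6-only high control.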
NF-kB expr up: compounds increasing NF-kB expression in human neuronal cells. NF-kB reporter expression; active compounds read high. 190,000 tested, 1.6% active. fold change at 12.5 µM; in the data active = fold change above about 3.3
APP 5'UTR act: APP 5'UTR luciferase reporter activation; SH-SY5Y APP 5'UTR luciferase reporter, luminescence; zero percent = DMSO vehicle wells; activation, % at 2 µM; 190,000 tested, 1% active; AID 1276;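 active = activation above a set limit, based on mean plus 3 SD of controls, cut at about 140% in these data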
* = called active by the depositor.

How did CCOc1cc(C(=O)OCC(=O)c2cc(C)n(CC3CCCO3)c2C)ccc1OCC(=O)N1CCOCC1 (centres undefined) do in these assays?
STAT1 activator: 84; STAT3 inh: 0; STAT1 inh: 16; STAT3 act: 102; NF-kB expr up: 1.3; APP 5'UTR act: 3

How did O=C(CCl)N(c1ccc(Cl)cc1)c1c[nH]c2ccccc12 do in these assays?
STAT1 activator: 79; STAT3 inh: 34; STAT1 inh: 23; STAT3 act: 75; NF-kB expr up: 1; APP 5'UTR act: -18

How did Cc1ccccc1-c1cnn(-c2cccc([N+](=O)[O-])c2)c1N do in these assays?
STAT1 activator: 107; STAT3 inh: 15; STAT1 inh: -8; STAT3 act: 89; NF-kB expr up: 1.2; APP 5'UTR act: 8

What do the screens show for `O=C(N/N=C/C1CCCCC1)c1ccccn1`?
STAT1 activator: 137*; STAT3 inh: -4; STAT1 inh: -41; STAT3 act: 107; NF-kB expr up: 1.7; APP 5'UTR act: 139*

How did CC(C)Cn1c(/C=C/c2ccccc2)nc2ccccc21 do in these assays?
STAT1 activator: 136*; STAT3 inh: 4; STAT1 inh: -40; STAT3 act: 98; NF-kB expr up: 2.1; APP 5'UTR act: 49

Results for O=C(N/N=C/c1cccc(OC(=O)c2ccco2)c1)c1ccc(F)cc1 ?
STAT1 activator: 122; STAT3 inh: 20; STAT1 inh: -25; STAT3 act: 86; NF-kB expr up: 2.3; APP 5'UTR act: 53

Results for CC(C)(C)SCCNC(=O)c1ccc(Cl)c([N+](=O)[O-])c1 ?
STAT1 activator: 110; STAT3 inh: -3; STAT1 inh: -12; STAT3 act: 103; NF-kB expr up: 1.2; APP 5'UTR act: 15

What do the screens show for `COC(=O)c1ccc(C(=O)OC)c(NC(=O)CN(C)Cc2ccc(Cl)c(Cl)c2)c1`?
STAT1 activator: 97; STAT3 inh: -7; STAT1 inh: 3; STAT3 act: 101; NF-kB expr up: 0.9; APP 5'UTR act: -14

How did CCOC(=O)c1sc(=NC(=O)c2ccc(C)c(C)c2)n(C)c1C do in these assays?
STAT1 activator: 127; STAT3 inh: 4; STAT1 inh: -31; STAT3 act: 99; NF-kB expr up: 1; APP 5'UTR act: 129

What do the screens show for `Clc1ccccc1/C=C/C=N/Nc1nc(N2CCOCC2)nc(N2CCOCC2)n1`?
STAT1 activator: 108; STAT3 inh: 12; STAT1 inh: -10; STAT3 act: 94; APP 5'UTR act: 7

How did O=C1NC(c2ccc(Br)cc2)=N/C1=C/c1ccco1 do in these assays?
STAT1 activator: 92; STAT3 inh: -6; STAT1 inh: 9; STAT3 act: 104; NF-kB expr up: 0.9; APP 5'UTR act: 140*

What do the screens show for `CC(c1nccs1)N(C)c1nc2nonc2nc1N(C)C` (centres undefined)?
STAT1 activator: 114; STAT3 inh: 3; STAT1 inh: -18; STAT3 act: 100; NF-kB expr up: 1; APP 5'UTR act: 23

Results for COCCCNC(=O)COc1ccc(Br)cc1Cl ?
STAT1 activator: 139*; STAT3 inh: -2; STAT1 inh: -44; STAT3 act: 104; NF-kB expr up: 2.2; APP 5'UTR act: 17

Results for CCc1ccc(NC(=O)c2cnc3n(c2=O)CCS3)cc1 ?
STAT1 activator: 131*; STAT3 inh: -17; STAT1 inh: -34; STAT3 act: 118; NF-kB expr up: 2.8; APP 5'UTR act: 40

What do the screens show for `COc1cc(CC(=O)Nc2cc(S(C)(=O)=O)ccc2Cl)cc(OC)c1OC`?
STAT1 activator: 99; STAT3 inh: 4; STAT1 inh: 1; STAT3 act: 103; NF-kB expr up: 0.86; APP 5'UTR act: 0

Results for C=CCNc1nc(-c2ccc(OC)cc2OC)cs1 ?
STAT1 activator: 150*; STAT3 inh: -17; STAT1 inh: -56; STAT3 act: 118; NF-kB expr up: 3.4*; APP 5'UTR act: 50

What do the screens show for `O=c1c(C=NCc2cccnc2)c(C(F)(F)F)[nH]n1-c1nc2ccccc2s1`?
STAT1 activator: 64; STAT3 inh: 56*; STAT1 inh: 38*; STAT3 act: 54; NF-kB expr up: 1.5; APP 5'UTR act: 95

How did C(=N/N1CCN(c2ccccc2)CC1)/c1ccncc1 do in these assays?
STAT1 activator: 95; STAT3 inh: 33; STAT1 inh: 4; STAT3 act: 75; NF-kB expr up: 1.1; APP 5'UTR act: 5

How did Cc1oc(-c2nc3ccccc3n2C)cc1C(=O)c1ccccc1 do in these assays?
STAT1 activator: 64; STAT3 inh: 73*; STAT1 inh: 39*; STAT3 act: 42; NF-kB expr up: 2.6; APP 5'UTR act: 190*

How did COC(=O)c1ccc(N=Nc2ccccc2)cc1 do in these assays?
STAT1 activator: 132*; STAT3 inh: 13; STAT1 inh: -35; STAT3 act: 91; NF-kB expr up: 3.3; APP 5'UTR act: 39

How did CCOC(=O)c1c(C)[nH]c(C(=O)N/N=C\c2ccccc2Cl)c1C do in these assays?
STAT1 activator: 91; STAT3 inh: 22; STAT1 inh: 10; STAT3 act: 80; NF-kB expr up: 0.84; APP 5'UTR act: 2

Results for O=C(C1CC1)N1CCN(c2nc3ccccc3s2)CC1 ?
STAT1 activator: 131*; STAT3 inh: 12; STAT1 inh: -34; STAT3 act: 90; NF-kB expr up: 2.2; APP 5'UTR act: 94

Results for CCOC(=O)c1cccc(NC(=O)CN(c2ccc(C)cc2)S(=O)(=O)c2c(C)n[nH]c2C)c1 ?
STAT1 activator: 95; STAT3 inh: -5; STAT1 inh: 5; STAT3 act: 108; NF-kB expr up: 0.62; APP 5'UTR act: 8

Results for CC(=O)N1CCc2cc(S(=O)(=O)NCCC3=CCCCC3)ccc21 ?
STAT1 activator: 89; STAT3 inh: 65*; STAT1 inh: 17; STAT3 act: 46; APP 5'UTR act: -1

What do the screens show for `Nc1ccccc1NC(=O)c1ccccc1`?
STAT1 activator: 104; STAT3 inh: -2; STAT1 inh: -4; STAT3 act: 106; NF-kB expr up: 3.9*; APP 5'UTR act: 44

What do the screens show for `Cc1nc2sc(C(=O)Nc3ccccc3)c(N)c2c(C)c1[N+](=O)[O-]`?
STAT1 activator: 126; STAT3 inh: -28; STAT1 inh: -25; STAT3 act: 128; NF-kB expr up: 1.7; APP 5'UTR act: 168*

Results for COc1ccc(SCC(=O)Nc2ccc(N3CCN(C)CC3)c(F)c2)cc1 ?
STAT1 activator: 90; STAT3 inh: 17; STAT1 inh: 9; STAT3 act: 90; NF-kB expr up: 1.4; APP 5'UTR act: 25

What do the screens show for `COc1ccc(NC(=O)c2cccnc2SC)cc1S(=O)(=O)N1CCCCC1`?
STAT1 activator: 98; STAT3 inh: -12; STAT1 inh: 2; STAT3 act: 106; NF-kB expr up: 0.83; APP 5'UTR act: 5
